In one assay the target is AtsB (Mycobacterium tuberculosis, UniProt O65931). As to conditions: 10 µM probe, 7-8 min; native gel-resolved lysate.
For assay [1], the system named is Helix pomatia sulfatase. Briefly: fluorogenic hydrolysis assay. The class given is biochemical. As to conditions: read-out: Helix pomatia ^[b]; potassium acetate buffer pH 5.0, 37 °C. In outline: (§1)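 Commercial Helix pomatia sulfatase was incubated with the fluorogenic sulfate substrate in potassium acetate buffer (pH 5.0) at 37 °C. Formation of the released fluorophore was monitored over time. Substrate-only reactions without enzyme served as the background control. KM and Vmax (pmoles/sec) were derived from the kinetics, and Vmax/KM was calculated from them.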

Assay [2] concerns Helix pomatia sulfatase. Briefly: fluorogenic hydrolysis assay. The class given is biochemical. As to conditions: read-out: Helix pomatia ^[b]; potassium acetate buffer pH 5.0, 37 °C. The method, boiled down:
as §1
The source holds these as a separate data set.

SMILES strings stand for the structures. Like-named read-outs stand apart in the source and are kept apart here.

As to `CC1(C)C2=C(Cl)C(=O)C(Cl)=CC2=Nc2ccc(OS(=O)(=O)O)cc21` [DDAO-sulfate], at AtsB, the “in-gel fluorescence after native gel of lysate” value was “AtsB can hydrolyze both RS and DDAO-sulfate, but not MFS”.

`O=c1ccc2nc3ccc(OS(=O)(=O)O)cc3oc-2c1` [RS]: the “in-gel fluorescence after native gel of lysate” value at AtsB is “AtsB can hydrolyze both RS and DDAO-sulfate, but not MFS”. The Km with Helix pomatia sulfatase [1] was determined as 17.5 ± 0.9 µM.

`COc1ccc2c(c1)Oc1cc(OS(=O)(=O)O)ccc1C21OC(=O)c2ccccc21` (stereo not shown) [MFS]: in the assay with Helix pomatia sulfatase [2], the Km came to 24.8 ± 2.2 µM.

The record behind these values is paper PMC4084507 (Chembiochem : a European journal of chemical biology, 2014).
